Source: PubChem
GRIN3A LBD mod: binders of NR3A ligand-binding domain, primary screen, biophysical, differential scanning fluorimetry, uHTS; Glutamate receptor ionotropic, NMDA 3A (GRIN3A) ligand-binding domain; NR3A LBD differential scanning fluorimetry, Tm shift; 0% = protein alone, 100% = glycine-bound protein; Tm shift relative to glycine control, % at 25 µM; hit rate 2.5% among 340,000; AID 1259313, 2017;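 active = melting temperature shift of at least 10% of the positive control shift, at one fixed dose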
CHOP inhibitor: inhibitors of CHOP promoter induction, primary screen, cell-based, unfolded protein response, luciferase reporter; CHO-K1 CHOP-promoter luciferase, tunicamycin-induced, 15-18 h; inhibition, % at 10 µM; hit rate 3.8% among 220,000; AID 2732, 2010;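 active = compounds that reduced the stress-induced luciferase reporter signal by more than about 70% of percent inhibition, limit read from the data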;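 also: 0% = tunicamycin plus vehicle and 100% = wells without tunicamycin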
aDG glyco up: activators of alpha-DG glycosylation, primary screen, uHTS, Pro5-aDG cells, AlphaScreen; alpha-DG glycosylation AlphaScreen (IIH6); 0% Pro5, 100% B10-LARGE cell signal; activation, % at 10 µM; hit rate 0.22% among 360,000;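 active = activation of at least 8% versus controls, or a plate z-score of at least 8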;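 also: Pro5 are CHO cells carrying HIG-tagged alpha-DG that lacks glycosylation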
XBP1 UPR activ: activators of adaptive XBP1 UPR arm, primary screen, cell-based, CHO-XBP1 luciferase reporter, luminescence, uHTS. hit rate 0.33% among 330,000. activation, % at 20 µM. IRE1-XBP1 UPR activation; percent of tunicamycin response, DMSO as zero;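 active = versus positive control, 20 µM dose yields 30% or more activation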;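 also: 100% = tunicamycin at 10 µg/mL and 0% = DMSO only wells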
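incubation = overnight seeding at 37 °C, 6 h compound treatment at 37 °C | assay system = CHO-XBP1 cells stably carrying IRE1-XBP1-driven luciferase reporter | input = 1000 cells per well | detection = luciferase luminescence | dosing = single point, 20 µM final compound, 1% DMSO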
UPR CHOP act: activators of apoptotic CHOP UPR arm, primary screen, cell-based, CHO-CHOP luciferase reporter, luminescence, uHTS | UPR activation; percent of tunicamycin response over DMSO baseline | activation, % at 10 µM | hit rate 0.34% among 330,000;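 active = at 10 µM dose, activation of 40% or more, normalized to positive control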;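 also: 100% = tunicamycin at 10 µg/mL and 0% = DMSO alone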
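Material: CHO-CHOP cells, stable luciferase reporter of PERK-eIF2a-CHOP signalling; quantity: 500 reporter cells seeded per well; buffer or medium: F12 medium containing 10% fetal bovine serum; compound: one dose, 10 µM in 0.5% DMSO; incubation: 6 h compound treatment, 37 °C; measured by: Steady-Glo luciferase luminescence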
MPTP inh: mitochondrial permeability transition pore inhibitors, primary screen, biochemical, isolated mouse mitochondria, absorbance. inhibition, % at 10 µM. AID 602449, 2012. Ca2+ swelling absorbance, 30 min. hit rate 1.4% among 360,000;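 active = inhibition of 50% or more, scaled per plate between neutral and stimulator controls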;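 also: 0% = DMSO wells given calcium and 100% = 1 mM EGTA wells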
MPTP counter: fluorescence retest of MPTP screen hits in isolated mitochondria, single concentration; inhibition, % at 10 µM; membrane potential, Rhodamine 123 fluorescence; shares compounds with MPTP inh; hit rate 78% among 5,000; in the data active = inhibition above about 22%;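 also: 0% = DMSO vehicle and 100% = positive control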
MPTP swell DR: mitochondrial permeability transition pore inhibitors, dose response, biochemical, absorbance, uHTS hits; shares compounds with MPTP inh; isolated mitochondria swelling; IC50, µM; hit rate 58% among 780; AID 651561, 2012; in the data active = IC50 below about 20 µM
MPTP counter DR: fluorescent counter-screen in isolated mitochondria, dose response, counter-screen for MPTP inhibitor project, biochemical, fluorescence, uHTS hits; hit rate 49% among 780; isolated mitochondria counterscreen, fluorescence read-out; IC50, µM; shares compounds with MPTP inh; in the data active = IC50 below about 80 µM
Starred values were filed as active, the others as inactive; i = inactive; · = not tested or not shown. Sampled rows, rich in hits. Any-hit rate of the full collection: about 5.6%.

SMILES	GRIN3A LBD mod	CHOP inhibitor	aDG glyco up	XBP1 UPR activ	UPR CHOP act	MPTP inh	MPTP counter	others
CN(C)S(=O)(=O)c1cccc(NC(=S)NNC(=O)c2cc3ccccc3cc2O)c1	21.9*	·	-0.1	-1.9	0.8	51.7*	48.0*
COc1ccc(-c2ccc(C(=O)Nc3cccc(NS(C)(=O)=O)c3)c3occc23)c(C)c1	·	·	0.5	·	·	3.2	·
COc1cccc(-c2sc3ccc(OC)cc3c2C#CCCO)c1	9.8	·	0.0	0.4	0.6	0.6	·
O=C(/C(=C/O)N=Nc1ccc(Cl)cc1)c1ccncc1	-11.7	48.2	-0.4	13.3	0.2	-4.9	·
NC(=NC1CCCCC1)NS(=O)(=O)c1ccccc1	-1.8	·	0.1	-0.8	0.0	0.4	·
O=C1/C(=C\c2ccccn2)SC(=S)N1c1ccc(S(=O)(=O)Nc2nccs2)cc1	0.5	28.3	0.1	-1.5	-0.9	70.5*	47.9*
O=C(N/N=C/c1ccsc1)c1cc(-c2ccncc2)nc2ccccc12	-3.8	-3.0	-0.2	10.0	0.2	0.0	·
Cc1nc2cc(Oc3nc(NCCN(C)C)nc4ccsc34)ccc2s1	·	·	1.2	·	·	-0.4	·
CC1=C([N+](=O)[O-])C(c2cccc(Br)c2)C2=C(N1)c1ccccc1C2=O (stereo unspecified)	3.7	28.7	-0.5	17.0	-1.6	85.0*	58.5*
O=C(Nc1cccnc1)Nc1cc(Cl)cc(Cl)c1	20.6*	14.1	1.5	0.1	-0.1	89.4*	98.2*
O=C(c1ccc(Cl)c(S(=O)(=O)N2CCCCCC2)c1)N1CCCC1	-4.2	1.3	0.1	0.2	0.5	1.3	·
Cc1oc(C(C)(C)C)cc1C(=O)NCc1ccc2c(c1)OCO2	1.0	-3.6	0.2	-1.5	-0.2	63.1*	28.3*
CC(Oc1cccc(Cl)c1)C(=O)N(C)CC(=O)Nc1ccc(N2CCOCC2)cc1 (stereo unspecified)	-2.1	·	0.3	-3.7	1.0	-1.1	·
COC(=O)c1sccc1N/N=C/c1cccc(Oc2ccccc2)c1	-3.8	13.8	-0.4	0.5	4.5	63.8*	-8.2	MPTP swell DR=i;MPTP counter DR=>80
CCOc1ccc(NC2=CC(=O)C(=O)c3ccccc32)cc1	0.3	·	6.8	·	·	3.7	·
O=C(N/N=C/c1ccc([N+](=O)[O-])cc1)c1[nH]ncc1Br	0.8	-2.4	0.3	-4.5	0.7	-0.5	·
S=C(NCCc1ccccc1)Nc1ccc(Cl)cc1Cl	-2.1	31.2	0.1	1.0	-2.2	81.5*	102.1*
CC(Oc1ccc(F)cc1)C(=O)Nc1ccc2ccccc2c1 (stereo unspecified)	-12.1	11.8	0.1	-1.5	2.3	2.6	·
O=C(Nc1ccc(Cl)c(Cl)c1)Nc1cc(S(=O)(=O)N2CCOCC2)ccc1N1CCCC1	11.2*	30.9	-0.1	-4.5	-2.3	93.5*	68.0*
CN(C)CCNC(=O)Cn1c(=O)c2cccn2c2ccc(F)cc21	2.1	·	-0.2	-0.9	-1.5	1.5	·
Cc1cc(C)n(CCC(=O)Nc2ccc3c(c2)OCCO3)n1	1.0	·	-0.2	-4.6	-2.4	-1.2	·
Cc1cccc(N(CC(=O)Nc2cccnc2)S(C)(=O)=O)c1	-3.2	1.0	-0.1	-0.7	-0.6	0.3	·
Cc1cc(CN(C)C(=O)c2cc(COc3ccc4ncccc4c3)on2)on1	-1.0	38.8	1.8	1.7	0.1	96.2*	72.5*
CCOC(=O)c1c(C)[nH]c(C(=O)N/N=C\c2ccccc2O)c1C	17.5*	48.2	1.3	·	·	69.3*	65.7*
CCOC(=O)c1cccc(NC(=O)/C=C/c2ccc([N+](=O)[O-])cc2)c1	5.4	58.9	0.2	1.4	1.9	92.2*	78.2*
SMILES	GRIN3A LBD mod	CHOP inhibitor	aDG glyco up	XBP1 UPR activ	UPR CHOP act	MPTP inh	MPTP counter	others
O=C(/C=C/c1cc(Br)ccc1O)c1ccco1	-1.2	-46.7	-0.2	2.3	3.5	41.1	·
COc1ccc(CNC(=O)Cc2nn(C)c(=O)c3ccccc23)cc1	11.0*	56.7	5.1	-4.6	4.3	61.2*	51.2*
O=C(Nc1cccc(Cl)c1)N(CCN1CCOCC1)Cc1cccc(Cl)c1	6.2	21.7	0.5	0.5	4.2	85.1*	91.3*
Cc1cc(C(=O)NC2CCCc3c2cnn3-c2ccc(C)c(C)c2)n(C)n1 (stereo unspecified)	-0.8	·	2.3	-5.0	5.5	93.0*	87.1*
COc1cc(OC)cc(C(=O)NNC(=O)CCc2nc3ccccc3c(=O)[nH]2)c1	-1.2	·	-0.2	0.2	0.1	-0.5	·
CCOc1ccc(NC(=O)NN2C(C)CCCC2C)cc1 (stereo unspecified)	-0.7	·	0.0	-5.0	-1.1	-1.5	·
O=C(Nc1ccncc1)Nc1ccc(Cl)cc1	26.1*	·	1.0	3.2	5.0	55.1*	97.7*
O=C(NC(Nc1nc2ccc([N+](=O)[O-])cc2s1)(C(F)(F)F)C(F)(F)F)c1cccnc1	0.5	90.3*	-0.5	0.3	1.0	86.8*	97.3*
O=C(c1ccccc1)c1ccc(OCC(O)CNCc2ccc(Cl)cc2)cc1 (stereo unspecified)	1.2	·	0.1	3.9	0.4	1.1	·
COCCNc1nc2nonc2nc1NC(C)c1ccccc1Cl (stereo unspecified)	-6.6	8.0	0.2	-0.1	0.7	74.6*	96.5*
Cc1ccc(C)c(NS(=O)(=O)c2ccc3oc(=O)ccc3c2)c1	1.6	·	-0.1	-3.3	0.6	0.8	·
N#C/C(=C(/O)c1ccc(Cl)c([N+](=O)[O-])c1)c1nc2ccccc2[nH]1	-0.9	13.4	0.1	5.9	1.9	78.3*	80.6*
Cc1nn(CC(=O)Nc2ccc(S(=O)(=O)N(C)C)cc2)c(C)c1[N+](=O)[O-]	-1.7	36.1	-0.1	-2.0	0.2	-0.5	·
CCn1c(O)c(N=NC(=O)c2cccnc2)c2cc(Br)ccc21	-1.3	12.3	0.1	3.1	0.1	1.6	·
CC1CCN(c2nc3c(c(=O)[nH]c(=O)n3C)n2CC(C)CSc2nnnn2-c2ccccc2)CC1 (stereo unspecified)	-2.0	32.0	-0.4	0.0	1.6	3.0	·
O=C(Nc1ccc(F)cc1)C1C(c2ccccc2)C1(Cl)Cl (stereo unspecified)	-0.1	12.2	0.3	0.5	2.4	91.6*	90.2*
